# Source: ChEMBL document CHEMBL4311953, “Targeting DNA Repair in Tumor Cells via Inhibition of ERCC1-XPF” (J Med Chem, 2019)
# pIC50, pKd: −log10 of the molar value. The source made the active and inactive calls. The rule behind the calls is not given here.
# Legend:
# [1] = biological target: T1, DNA excision repair protein ERCC-1/DNA repair endonuclease XPF (Homo sapiens) (UniProt P07992+Q92889); test: Inhibition of human His6-tagged ERCC1-XPF endonuclease activity expressed in Escherichia coli BL21 (DE3) at 8 uM using [6-FAM-5'-CAGCGCTCGG(20T)CCGAGCGCTG-3'-dabcyl] as substrate measured for 12 mins by fluorescence assay
# Method in brief: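 Real-time incision of 100 nM 6-FAM/dabcyl stem-loop substrate by 25 ng recombinant ERCC1-XPF in 50 mM Tris-Cl pH 8, 20 mM NaCl, 0.5 mM DTT, 0.75 mM MnCl₂ at 25°C; fluorescence (ex 485/em 520 nm) read for 12 min.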
# [2] = biological target: T1, DNA excision repair protein ERCC-1/DNA repair endonuclease XPF (Homo sapiens); test: (§1) Inhibition of ERCC1-XPF-mediated nucleotide excision repair in human HCT116 cells assessed as reduction in removal of UV-induced cyclobutane pyrimidine dimer by measuring cyclobutane pyrimidine dimer level at 2 uM incubated for 1 hr prior to compound washout followed by 8 J/m2 UV irradiation and subsequent compound addition and measured after 24 hrs by DAPI staining-based immunofluorescence assay (reference value: 80%); format: cell-based; design: scale not given: the % may be the effect or the level left
# Method in brief: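 HCT-116 cells on coverslips, 1 h compound pretreatment, 8 J/m² UV-C (254 nm), then fresh medium with compound at 37°C up to 24 h. Fixed, HCl-denatured, stained with anti-thymine dimer antibody plus fluorescent secondary, DAPI mount. Intensity from 50 random cells per treatment, normalized; Student's t-test.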
# HCT-116 [3] = test: (§2) Potentiation of cyclophosphamide-induced cytotoxicity against human HCT116 cells assessed as reduction in colony formation at 2 uM incubated for 4 hrs prior to 300 uM cyclophosphamide addition for 24 hrs followed by compound washout and subsequent compound redosing and measured after 8 days by crystal violet staining-based assay; format: functional; design: scale not given: the % may be the effect or the level left
# Method in brief: (§3)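 HCT-116 cells plated in triplicate, attached overnight, pretreated 4 h with 1 or 2 μM compound, then cyclophosphamide (0-300 μM) added for 24 h; medium replaced with compound alone and incubated 8 more days at 37°C, 5% CO₂. Crystal violet colonies counted, surviving fraction calculated; three independent sets, Student's t-test.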
# [4] = Binding affinity to 6-FAM-5'-CAGCGCTCGG(20T)CCGAGCGCTG-3'-dabcyl DNA (unknown origin) by spectrofluorimetric method
# Method in brief: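 FAM/dabcyl-labelled stem-loop DNA substrate excited at 490 nm, emission at 520 nm followed as a function of ligand concentration; Kd obtained by nonlinear regression assuming unimodal binding.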
# [5] = Protein binding in serum (unknown origin); format: ADME, cell-free
# [6] = biological target: T1, DNA excision repair protein ERCC-1/DNA repair endonuclease XPF (Homo sapiens); test: Binding affinity to human His6-tagged ERCC1-XPF expressed in Escherichia coli BL21 (DE3) assessed as tryptophan fluorescence quenching at 2 uM by spectrofluorimetric method relative to control
# Method in brief: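 Intrinsic tryptophan fluorescence of purified ERCC1-XPF (13–20 nM) with 2 μM ligand added from stock, protein dilution kept below 3%; excitation 295 nm, quenching read at 330 nm, room temperature.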
# [7] = biological target: T1, DNA excision repair protein ERCC-1/DNA repair endonuclease XPF (Homo sapiens); test: Binding affinity to human N-terminal His6-tagged RED-tris-NTA labelled ERCC1 (96 to 297 residues)-XPF (667 to 916 residues) expressed in Escherichia coli BL21 (DE3) at 10 uM measured after 20 mins by microscale thermophoresis assay
# Method in brief: (§4)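 Truncated His-tagged dERCC1 (96-297) and dXPF (667-916) from BL21(DE3), labelled with RED-tris-NTA, at 20 nM singly or as equimolar dimer in 20 mM HEPES pH 7.4, 50 mM NaCl, 1 mM DTT, 2 mM MgCl2, 5% glycerol, 0.01% CHAPS; 10 μM compound or DMSO, 20 min room temperature; MST at high power, 670 nm emission.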
# Cytochrome P450 2C9 = Cytochrome P450 2C9 (Homo sapiens, UniProt P11712); test: Inhibition of CYP2C9 (unknown origin); format: ADME
# HCT-116 [8] = test: Cytotoxicity against human HCT116 cells assessed as reduction in colony formation at 1 to 2 uM; settings: hct-116, 2 µM
# HCT-116 [9] = test: as §2, with “human XPF-knockout” for “human”; format: functional; design: scale not given: the % may be the effect or the level left
# [10] = biological target: T1, DNA excision repair protein ERCC-1/DNA repair endonuclease XPF (Homo sapiens); test: Time dependent inhibition of human His6-tagged ERCC1-XPF endonuclease activity expressed in Escherichia coli BL21 (DE3) at 3 uM using [6-FAM-5'-CAGCGCTCGG(20T)CCGAGCGCTG-3'-dabcyl] as substrate in presence of 5 to 10% DMSO by fluorescence assay
# Method in brief: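 ERCC1-XPF preincubated with 3 μM compound in 10% or 5% DMSO; reactions started at T0 with substrate, or at T12 […]. Same stem-loop incision read-out (ex 485/em 520) in Tris-Cl pH 8, MnCl2 buffer at 25°C.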
# [11] = Binding affinity to RED-tris-NTA at 10 uM measured after 20 mins by microscale thermophoresis assay; method in brief: as §4
# HCT-116 [12] = test: Phototoxicity against human HCT116 cells assessed as reduction in colony formation at 2 uM incubated for 1 hr prior to compound washout followed by 254 nm UV irradiation and subsequent compound addition measured after 10 days by crystal violet staining-based assay; format: functional, cell-based
# Method in brief: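 HCT-116 cells plated in triplicate (100-800 cells), attached overnight, treated 1 h with 1 or 2 μM compound, exposed to 0-10 J/m² 254 nm UV-C, then grown 10 days with inhibitor at 37°C, 5% CO₂. Crystal violet stained colonies counted; plating efficiency and surviving fraction calculated; three independent sets.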
# Cytochrome P450 2C19 = Cytochrome P450 2C19 (Homo sapiens, UniProt P33261); test: Inhibition of CYP2C19 (unknown origin); format: ADME
# Cytochrome P450 2D6 = Cytochrome P450 2D6 (Homo sapiens, UniProt P10635); test: Inhibition of CYP2D6 (unknown origin); format: ADME
# HCT-116 [13] = test: as §2, with “human XPF-knockout” for “human”, “50” for “300”; format: functional, cell-based
# HCT-116 [14] = test: as §2, with “50” for “300”; format: functional, cell-based; method in brief: as §3
# Cytochrome P450 3A4 = Cytochrome P450 3A4 (Homo sapiens, UniProt P08684); test: Inhibition of CYP3A4 (unknown origin) using midazolam as substrate; format: ADME
# [15] = Efflux ratio of permeability in human Caco2 cells; format: ADME, cell-based; settings: Caco-2
# [16] = Stability of the compound in human liver microsomes; format: ADME, Microsome
# [17] = biological target: T2, DNA excision repair protein ERCC-1/DNA repair endonuclease XPF (Homo sapiens, UniProt P07992+Q92889)
# T2 sequence (P07992 whole entry): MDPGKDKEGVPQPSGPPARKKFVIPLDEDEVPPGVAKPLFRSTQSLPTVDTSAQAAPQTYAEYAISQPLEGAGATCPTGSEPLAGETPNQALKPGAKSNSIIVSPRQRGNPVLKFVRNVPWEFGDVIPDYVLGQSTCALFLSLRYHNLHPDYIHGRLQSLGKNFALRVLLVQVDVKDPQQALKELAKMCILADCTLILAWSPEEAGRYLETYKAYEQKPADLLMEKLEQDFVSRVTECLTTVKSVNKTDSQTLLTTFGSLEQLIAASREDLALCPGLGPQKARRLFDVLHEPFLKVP
# T2 sequence (Q92889 whole entry): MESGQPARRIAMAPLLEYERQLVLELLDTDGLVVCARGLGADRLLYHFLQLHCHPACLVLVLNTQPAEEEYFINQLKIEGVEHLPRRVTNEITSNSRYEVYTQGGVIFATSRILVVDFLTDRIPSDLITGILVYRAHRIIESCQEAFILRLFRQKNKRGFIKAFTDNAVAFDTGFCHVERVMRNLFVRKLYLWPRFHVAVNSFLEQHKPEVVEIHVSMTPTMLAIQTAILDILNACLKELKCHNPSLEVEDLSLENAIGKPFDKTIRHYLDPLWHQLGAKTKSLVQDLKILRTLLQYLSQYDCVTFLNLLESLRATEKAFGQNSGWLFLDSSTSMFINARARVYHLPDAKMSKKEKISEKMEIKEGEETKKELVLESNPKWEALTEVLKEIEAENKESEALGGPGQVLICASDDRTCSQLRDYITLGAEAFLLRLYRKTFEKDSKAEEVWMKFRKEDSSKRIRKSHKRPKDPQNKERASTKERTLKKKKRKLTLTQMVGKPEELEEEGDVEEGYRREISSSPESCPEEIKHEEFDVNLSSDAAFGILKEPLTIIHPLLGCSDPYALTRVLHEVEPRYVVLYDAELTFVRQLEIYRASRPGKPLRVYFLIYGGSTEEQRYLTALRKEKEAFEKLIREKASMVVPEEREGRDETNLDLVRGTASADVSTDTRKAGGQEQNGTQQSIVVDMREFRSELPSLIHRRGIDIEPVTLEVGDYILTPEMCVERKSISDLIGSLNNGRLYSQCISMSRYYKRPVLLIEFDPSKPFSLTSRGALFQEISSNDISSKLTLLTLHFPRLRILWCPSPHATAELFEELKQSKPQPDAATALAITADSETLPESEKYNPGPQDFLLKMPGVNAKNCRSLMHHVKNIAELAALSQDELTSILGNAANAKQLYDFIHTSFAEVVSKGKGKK
# Cytochrome P450 1A2 = biological target: T3, Cytochrome P450 1A2 (Homo sapiens, UniProt P05177); test: Inhibition of CYP1A2 (unknown origin); format: ADME
# T3 sequence (P05177 whole entry): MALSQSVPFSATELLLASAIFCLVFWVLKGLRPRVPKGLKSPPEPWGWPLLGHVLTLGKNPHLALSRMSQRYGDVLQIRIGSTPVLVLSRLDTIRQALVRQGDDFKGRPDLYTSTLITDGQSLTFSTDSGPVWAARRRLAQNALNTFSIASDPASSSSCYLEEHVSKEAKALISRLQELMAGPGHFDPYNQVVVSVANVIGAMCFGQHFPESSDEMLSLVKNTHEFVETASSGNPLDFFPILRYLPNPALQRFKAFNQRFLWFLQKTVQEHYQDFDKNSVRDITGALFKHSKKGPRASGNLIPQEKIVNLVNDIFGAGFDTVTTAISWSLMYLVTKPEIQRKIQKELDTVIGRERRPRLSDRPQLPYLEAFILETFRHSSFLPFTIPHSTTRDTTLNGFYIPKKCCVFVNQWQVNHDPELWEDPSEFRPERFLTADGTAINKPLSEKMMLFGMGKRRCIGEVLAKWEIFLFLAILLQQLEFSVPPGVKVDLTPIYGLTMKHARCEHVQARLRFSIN
# [18] = biological target: T1, DNA excision repair protein ERCC-1/DNA repair endonuclease XPF (Homo sapiens); test: as §1, with “dimer” for “dimer by measuring cyclobutane pyrimidine dimer level”, “assay” for “assay (reference value: 80%)”; format: cell-based
# Method in brief: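 HCT-116 cells on coverslips pretreated 1 h with compound, then 8 J/m² UV-C (254 nm) and re-fed medium with compound; incubated at 37°C up to 24 h. Methanol-fixed, HCl-denatured cells stained with anti-thymine dimer antibody and fluorescent secondary, DAPI mounted. Intensity quantified from 50 random cells per treatment; Student's t-test.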
# Chain of Cytochrome P450 2D6 (P10635 whole entry): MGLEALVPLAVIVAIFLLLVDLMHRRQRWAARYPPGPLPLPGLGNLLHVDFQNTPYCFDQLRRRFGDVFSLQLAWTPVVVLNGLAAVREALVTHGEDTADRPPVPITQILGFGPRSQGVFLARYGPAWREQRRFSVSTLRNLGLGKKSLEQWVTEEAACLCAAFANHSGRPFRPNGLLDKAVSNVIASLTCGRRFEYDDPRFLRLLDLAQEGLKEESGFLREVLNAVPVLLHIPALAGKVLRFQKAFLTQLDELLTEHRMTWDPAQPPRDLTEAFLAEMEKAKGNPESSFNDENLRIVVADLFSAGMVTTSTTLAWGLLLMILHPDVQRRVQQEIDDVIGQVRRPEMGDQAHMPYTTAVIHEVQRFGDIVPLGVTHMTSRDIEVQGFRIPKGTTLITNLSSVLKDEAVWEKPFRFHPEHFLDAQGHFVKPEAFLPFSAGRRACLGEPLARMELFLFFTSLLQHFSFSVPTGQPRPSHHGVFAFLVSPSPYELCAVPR
# Chain of Cytochrome P450 2C19 (P33261 whole entry): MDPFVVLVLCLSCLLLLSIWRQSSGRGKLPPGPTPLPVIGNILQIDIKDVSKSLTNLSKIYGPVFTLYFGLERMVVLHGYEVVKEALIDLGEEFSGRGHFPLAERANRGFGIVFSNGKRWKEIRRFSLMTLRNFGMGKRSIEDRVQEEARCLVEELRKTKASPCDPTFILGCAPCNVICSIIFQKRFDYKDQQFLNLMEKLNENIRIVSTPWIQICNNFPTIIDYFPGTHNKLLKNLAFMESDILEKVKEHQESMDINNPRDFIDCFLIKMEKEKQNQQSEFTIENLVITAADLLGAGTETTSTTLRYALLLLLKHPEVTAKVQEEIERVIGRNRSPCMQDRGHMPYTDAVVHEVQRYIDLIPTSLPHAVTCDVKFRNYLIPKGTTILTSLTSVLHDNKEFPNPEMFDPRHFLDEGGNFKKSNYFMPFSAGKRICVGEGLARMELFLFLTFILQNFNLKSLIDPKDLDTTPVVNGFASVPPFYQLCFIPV
# Chain of Cytochrome P450 2C9 (P11712 whole entry): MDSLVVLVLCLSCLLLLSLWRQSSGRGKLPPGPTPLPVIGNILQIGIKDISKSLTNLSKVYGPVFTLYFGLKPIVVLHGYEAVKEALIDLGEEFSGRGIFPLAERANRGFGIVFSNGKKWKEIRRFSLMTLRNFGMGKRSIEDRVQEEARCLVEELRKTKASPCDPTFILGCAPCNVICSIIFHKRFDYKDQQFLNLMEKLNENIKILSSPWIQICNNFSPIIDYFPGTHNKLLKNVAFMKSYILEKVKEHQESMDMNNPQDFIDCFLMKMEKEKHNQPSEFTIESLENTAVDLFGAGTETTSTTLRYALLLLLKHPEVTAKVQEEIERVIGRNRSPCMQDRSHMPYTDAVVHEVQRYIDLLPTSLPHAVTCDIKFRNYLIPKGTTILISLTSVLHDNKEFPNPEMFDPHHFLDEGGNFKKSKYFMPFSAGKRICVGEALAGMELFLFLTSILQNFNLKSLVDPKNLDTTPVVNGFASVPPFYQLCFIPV
# Chain of Cytochrome P450 3A4 (P08684 whole entry): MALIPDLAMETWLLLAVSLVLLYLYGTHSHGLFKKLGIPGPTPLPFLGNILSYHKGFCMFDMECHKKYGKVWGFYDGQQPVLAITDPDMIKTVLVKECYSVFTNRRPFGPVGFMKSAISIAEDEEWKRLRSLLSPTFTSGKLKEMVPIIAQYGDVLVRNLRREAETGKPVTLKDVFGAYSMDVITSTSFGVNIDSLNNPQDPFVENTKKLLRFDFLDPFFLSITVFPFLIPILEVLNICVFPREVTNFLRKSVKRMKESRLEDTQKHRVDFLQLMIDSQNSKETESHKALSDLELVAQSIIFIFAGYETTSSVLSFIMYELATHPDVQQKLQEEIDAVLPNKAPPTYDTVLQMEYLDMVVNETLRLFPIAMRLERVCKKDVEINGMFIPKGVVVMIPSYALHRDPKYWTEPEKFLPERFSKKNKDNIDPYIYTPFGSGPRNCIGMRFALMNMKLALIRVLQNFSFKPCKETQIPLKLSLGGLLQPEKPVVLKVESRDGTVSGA
structure (smiles),measurement,setting,value
COc1ccc2nc3cc(Cl)ccc3c(Nc3ccc(O)c(CN4CCN(C5CCCCC5)CC4)c3)c2c1,inhibition,[1],Active
COc1ccc2nc3cc(Cl)ccc3c(Nc3ccc(O)c(CN4CCN(CCN(C)C)CC4)c3)c2c1,Activity,[2],60%
same,Activity,HCT-116 [3],100%
same,pKd,[4],5.68
same,inhibition,[1],Active
same,PB,[5],Active
same,Activity,[6],23%
same,Activity,[7],Active
same,pIC50,Cytochrome P450 2C9,< 6.00
same,Activity,HCT-116 [8],Non-Toxic
same,Activity,HCT-116 [9],100%
same,TDI,[10],Active
same,Activity,[11],inactive
same,Activity,HCT-116 [12],Active
same,pIC50,Cytochrome P450 2C19,< 6.00
same,pIC50,Cytochrome P450 2D6,< 6.00
same,Activity,HCT-116 [13],Active
same,Activity,HCT-116 [14],Active
same,pIC50,Cytochrome P450 3A4,< 6.00
COc1ccc2nc3cc(Cl)ccc3c(Nc3ccc(O)c(CN4CCN(C)CC4)c3)c2c1,inhibition,[1],Active
same,PB,[5],Active
same,pIC50,Cytochrome P450 2C9,4.30 to 5.00
same,efflux ratio,[15],11.2
same,Stability,[16],Unstable
same,pIC50,Cytochrome P450 2C19,4.30 to 5.00
same,pIC50,[17],5.73
same,pIC50,Cytochrome P450 2D6,5.00 to 6.00
same,pIC50,Cytochrome P450 1A2,4.30 to 5.00
same,pIC50,Cytochrome P450 3A4,5.00 to 6.00
COc1ccc2nc3cc(Cl)ccc3c(Nc3ccc(O)c(CN4CCN(c5ccc(Cl)c(Cl)c5)CC4)c3)c2c1,Activity,[6],3%
same,inhibition,[18],inactive
